Source: PubChem BioAssay (The Scripps Research Institute Molecular Screening Center)
Compounds with a hit are over-represented: about 2.5% of the library has one in this group of screens.
rCAG RNA binder – r(CAG) repeat RNA binding; TO-PRO-1 dye displacement fluorescence; 370,000 tested, 1.3% active; AID 651821; inhibition, % at 3 µM;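 active = inhibition above the plate cutoff, the mean of all test compounds on that plate plus 3 SD, cut at about 35% in these data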;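 also: higher means more dye released from RNA so lower well fluorescence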
SIAE inh – blocks human sialic acid acetylesterase; Q9HAT2; SIAE FP-Rh probe binding, fluorescence polarization; inhibition, % at 9.66 µM; 370,000 tested, 0.69% active;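 active = inhibition above a cutoff: mean of compounds within the control limits plus 3 SD of those, cut at about 17% in these data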
HTRA1 inhibitor – inhibitors of human serine peptidase HTRA1 | AID 504803 | inhibition, % at 5.96 µM | recombinant HTRA1, FP-rhodamine activity-based probe, fluorescence polarization | 340,000 tested, 0.5% active; in the data active = inhibition above about 36%
TCR CD3 inh – inhibitors of human TCR-CD3 interaction. inhibition, % at 9.4 µM. 360,000 tested, 0.37% active. TAMRA-labeled TCR probe fluorescence, biochemical. AID 651800; in the data active = inhibition above about 19%;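 also: recombinant mutant TCR 2C K166C tagged with TAMRA read by polarization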
mABHD4 FP – inhibitors of mouse ABHD4. Q8VD66. purified mABHD4, FP-Rh probe fluorescence polarization. inhibition, % at 8.92 µM. 370,000 tested, 0.54% active;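 active = inhibition exceeding the mean over every tested compound plus 3 SD, cut at about 30% in these data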
Target sequence (Q8VD66 whole entry, looked up): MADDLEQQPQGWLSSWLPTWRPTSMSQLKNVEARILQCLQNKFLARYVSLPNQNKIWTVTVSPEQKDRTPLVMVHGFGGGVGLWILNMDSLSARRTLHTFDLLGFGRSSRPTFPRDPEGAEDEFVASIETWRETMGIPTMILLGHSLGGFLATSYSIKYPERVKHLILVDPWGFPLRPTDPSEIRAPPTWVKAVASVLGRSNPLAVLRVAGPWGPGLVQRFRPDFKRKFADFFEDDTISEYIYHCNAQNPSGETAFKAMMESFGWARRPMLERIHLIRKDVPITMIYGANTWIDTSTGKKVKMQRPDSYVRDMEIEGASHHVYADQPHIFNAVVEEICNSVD
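Test system: mouse ABHD4 enzyme, wild type. Reagent: FP-Rh fluorescent activity-based probe, added after compound pre-incubation. Timing: pre-incubation 45 min, probe exposure 60 min, at 25 °C. Technique: FP readout, ex 525 nm / em 598 nm. Benchmarks: high control S159A mutant with DMSO, low control median of compound wells.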
rCAG binder conf – r(CAG) RNA repeat binding, confirmation; shares compounds with rCAG RNA binder; TO-PRO-1 dye displacement fluorescence; inhibition, % at 3 µM; 4,300 tested, 70% active; AID 652065;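 active = inhibition above a per-plate cutoff, the mean inhibition of sample wells plus 3 SD, cut at about 35% in these data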;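 also: loss of TO-PRO-1 fluorescence as compound displaces dye from 1x1 AA loop RNA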
dCAG dye counter – counter-screen for rCAG RNA binders: DNA CAG dye complex inhibitors | d(CAG) DNA oligo TO-PRO-1 dye displacement, fluorescence | 4,300 tested, 94% active | shares compounds with rCAG RNA binder | inhibition, % at 3 µM;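 active = inhibition above its plate's cutoff, the mean test-well inhibition plus 3 SD, cut at about 4.8% in these data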;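 also: hits displace the dye from DNA and so lower well fluorescence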
A number is an active result; . = inactive; / = not tested or not shown.

SMILES	rCAG RNA binder	SIAE inh	HTRA1 inhibitor	TCR CD3 inh	mABHD4 FP	rCAG binder conf	dCAG dye counter
NCCNC(=O)Cn1c(=O)c2c3c(sc2n(Cc2ccccc2)c1=O)CCCC3	.	.	.	.	.	/	/
COc1cc(/C=C(\C#N)C(=O)Nc2ccccc2C(=O)O)cc(Cl)c1OC	47	.	.	.	.	77	41
N#CCc1ccc(-c2cccc3nccn23)cc1	.	.	/	.	.	/	/
O=C(O)c1[nH]c2ccc(Cl)cc2c1CC(=O)N1CCN(c2ccccc2)CC1	41.1	.	.	.	.	41.5	12.3
COc1ccc(S(=O)(=O)N(C(C)=O)c2ccc3oc(=O)sc3c2)cc1	44.1	.	.	.	.	.	6.0
O=C(Nc1ccccc1)Nc1nnc(Cc2ccccc2F)s1	.	.	.	.	.	/	/
CC(=O)c1ccc(OCc2nnn(CC(=O)NS(=O)(=O)Cc3ccccc3)c2-c2ccccc2)cc1	55.8	.	/	.	.	77.8	41.0
CCOc1ccc(N2C(=O)CC(Sc3nc(-c4cccs4)cc(C(F)(F)F)c3C#N)C2=O)cc1 (centres undefined)	53.7	.	.	.	.	.	12.9
FC(F)(F)c1cc(Cl)c2nc(-c3ccc(Cl)cc3)c(Cc3ccsc3)n2c1	51	.	/	.	.	.	6.1
CCOC(=O)COn1c(=O)c(-c2ccc(F)cc2)[n+]([O-])c2ccccc21	.	.	.	.	.	/	/
CCC(=O)NC(c1ccc(N(C)C)cc1)c1c(O)ccc2ccccc12 (centres undefined)	.	.	.	.	.	/	/
COc1cccc(/C=N/Nc2ccnc(=O)[nH]2)c1O	.	.	.	.	.	/	/
COc1ccc(Cl)cc1NC(=O)CSc1nc(-c2ccccc2)cc(=O)[nH]1	42.9	.	.	.	.	67.5	30.1
O=[N+]([O-])c1cccc(S(=O)(=O)Nc2ccc(-c3ccc(N4CCCC4)nn3)cc2)c1	.	.	.	.	.	/	/
COc1cc(/C=C2/NC(=O)N(Cc3ccccc3F)C2=O)cc(OC)c1O	.	.	.	.	.	/	/
O=C1N=c2ccccc2=C1c1sc(Nc2cccc(O)c2)nc1O	60.5	.	.	.	.	.	15.0
CS(=O)(=O)NNC(=O)c1cc2cc3ccccc3nc2s1	.	.	.	.	.	/	/
c1ccc(-c2ccc(-c3ccccn3)nn2)nc1	.	.	/	.	.	/	/
COc1ccc(C=C2CS(=O)(=O)CC(=Cc3ccc(OC)cc3)C2=O)cc1	.	.	.	.	.	/	/
COC1C(OC(=O)/C=C/C=C/C=C/C=C/C(=O)O)CCC2(CO2)C1C1(C)OC1CC=C(C)C (centres undefined) (tested in a mixture with another compound)	.	.	.	.	.	/	/
Cc1cc(C)cc(Nc2nc3c([nH]2)c(=O)n(C)c(=O)n3C)c1	58.3	.	.	.	.	.	12.5
O=C(Nc1cccc(Cc2ccccc2)c1)Nc1cccc2[nH]c([C@@H]3O[C@H](CO)[C@@H](O)[C@H](O)[C@H]3O)nc12	.	.	/	.	.	/	/
Nc1ccc(C#Cc2ccc3sc4ccccc4c(=O)c3c2)cc1	.	.	.	.	.	/	/
COc1ccc(CCNS(=O)(=O)c2cccc3nsnc23)cc1OC	.	.	.	.	.	/	/
CCC(C(=O)Nc1ccc(C(=O)O)cc1NC(=O)C(CC)c1ccccc1)c1ccccc1 (centres undefined)	63.3	.	.	.	.	56.9	22.8
SMILES	rCAG RNA binder	SIAE inh	HTRA1 inhibitor	TCR CD3 inh	mABHD4 FP	rCAG binder conf	dCAG dye counter
Nc1ncnc2nc(Sc3ccc(Cl)cc3)[nH]c12	.	.	.	.	.	/	/
CSc1ccc(/C=C(\C(=O)O)c2ccc(S(=O)(=O)N3CCCCC3)s2)cc1	59.3	.	.	.	.	55.3	19.6
O=C(NNC(=S)Nc1ccccc1)c1cc(-c2cccnc2)nc2ccccc12	50.5	.	.	.	.	43.3	13.0
CCOC(=O)C1=C(O)/C(=C\c2ccc(CNC(=O)C(=O)Nc3ccccc3)o2)N=C1C	46.4	.	.	.	.	39.4	19.1
COC(=O)c1c[nH]n2c(=O)c(Cl)c(C)nc12	.	.	.	.	.	/	/
CC(Sc1nc(C2CC2)n(-c2ccccc2)n1)C(=O)c1c(N)n(C)c(=O)n(C)c1=O (centres undefined)	.	.	.	.	.	/	/
CCOc1ccc(-c2cccc(NS(=O)(=O)c3ccccc3[N+](=O)[O-])c2)nn1	35	.	.	.	.	.	8.5
O=C(O)c1ccc(Nc2nc3ccccc3nc2NS(=O)(=O)c2ccc(F)cc2)cc1	41	.	.	.	.	53	21
O=C(O)c1ccc(COc2ccccc2/C=C2\NC(=O)N(Cc3ccccc3F)C2=O)cc1	42.4	.	.	.	.	44.9	13.7
COc1ccccc1C(=O)Nc1ccc(N2CCCCC2)cc1	.	.	.	.	.	/	/
Cc1ccc(Cc2c(-c3ccc(F)cc3)nc3c(Cl)cc(C(F)(F)F)cn23)cc1	.	.	/	.	.	/	/
N#CC1=C(SCC(=O)NC2CC2)NC(=O)C(C#N)C12CCCCC2 (centres undefined)	.	.	.	.	.	/	/
CC(=O)C1=C(O)C(=Cc2ccccc2)OC1=O	36	.	.	.	.	.	6.6
CC1CCc2sc3c(c2C1)c(=O)n(CC(=O)O)c(=O)n3Cc1ccc(Cl)cc1 (centres undefined)	54.3	.	.	.	.	48.6	13.3
O=[N+]([O-])c1ccc(S(=O)(=O)Nc2nnc(C3CCCCC3)s2)cc1	47	.	.	.	.	.	8.3
O=C(CSc1nnc2c(Cl)cc(C(F)(F)F)cn12)N(Cc1ccccc1)Cc1ccccc1	.	.	.	.	.	/	/
N#C/C(=C\c1ccc(C(=O)O)cc1)S(=O)(=O)c1cc(Br)ccc1Br	54.8	.	.	.	.	.	.
O=C(O)c1cccc(Nc2nc3ccccc3nc2NS(=O)(=O)c2ccccc2)c1	36	.	.	.	.	39	12
COc1ccc(C(C[N+](=O)[O-])c2c(C)[nH]n(-c3ccccc3)c2=O)cc1 (centres undefined)	.	.	.	.	.	/	/
O=S(=O)(Nc1ncnc2sc3c(c12)CCC3)c1ccc(Cl)s1	57	.	.	.	.	35	11
Cc1ccc(-n2c(SCC(=O)Nc3ccc(S(=O)(=O)Nc4cc(C)nc(C)n4)cc3)nnc2-c2ccc(C(C)(C)C)cc2)cc1	43.7	.	/	/	.	41.7	16.3
CCCCNc1cc(=O)n(C)c(=O)n1C	.	.	.	.	.	/	/
O=C(O)c1[nH]c2ccc(Cl)cc2c1CCN1C(=O)c2ccccc2C1=O	50	.	.	.	.	.	6.3
